This is a sample that favours compounds with a hit; in the whole collection about 1.5% have one here.
EBI2 antag – antagonists of human EBI2 receptor | P32249 | EBI2 beta-arrestin recruitment, luminescence, 7a,25-OHC stimulated | inhibition, % at 5 µM | 360,000 tested, 0.81% active | AID 651636; in the data active = inhibition above about 38%;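 also: enzyme fragment complementation signal reports receptor beta-arrestin coupling in cells; 0% = agonist plus DMSO wells and 100% = wells without agonist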
CCR6 antagonist – antagonists of human CCR6 receptor. AID 493098. P51684. inhibition, % at 20 µM. CHO-K1 CCR6 PathHunter beta-arrestin, luminescence, CCL20-stimulated. 340,000 tested, 0.49% active;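 active = compounds whose inhibition of the agonist-driven luminescence signal at 20 µM reaches about 50%, limit read from the data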;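 also: cells stimulated with CCL20 at 14 nM final; plate controls were DMSO with CCL20 for no effect and DMSO without agonist for full effect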
APJ agonist – agonists of human APJ apelin receptor | P35414 | CHO-K1 APJ PathHunter beta-arrestin, luminescence; 0% DMSO wells, 100% apelin | activation, % at 20 µM | 330,000 tested, 0.11% active | AID 2520;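 active = activation more than six SD over the plate average, tested at 20 µM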;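 also: 0% = DMSO alone and 100% = apelin-13 at 10 nM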
Target sequence (P35414 whole entry, looked up): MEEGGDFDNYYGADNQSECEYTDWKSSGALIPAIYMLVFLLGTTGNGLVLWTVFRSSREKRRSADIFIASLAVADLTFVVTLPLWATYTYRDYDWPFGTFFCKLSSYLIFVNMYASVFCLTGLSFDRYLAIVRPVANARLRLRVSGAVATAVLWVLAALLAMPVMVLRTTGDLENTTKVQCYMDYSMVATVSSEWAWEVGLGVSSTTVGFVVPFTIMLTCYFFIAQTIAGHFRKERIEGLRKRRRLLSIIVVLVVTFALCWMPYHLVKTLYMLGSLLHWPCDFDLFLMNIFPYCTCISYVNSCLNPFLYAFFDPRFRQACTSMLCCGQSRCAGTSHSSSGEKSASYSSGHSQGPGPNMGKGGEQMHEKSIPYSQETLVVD
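Material: CHO-K1 APJ beta-arrestin complementation cell line; Input: cell density 1000 per well; Incubation: compound stimulation 90 min at 25 °C, detection 60 min; Signal: luminescence from split beta-galactosidase complementation, Galacton Star/Emerald II substrate; Controls: DMSO-only wells as negative, 10 nM Apelin-13 as positive control.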
CXCR6 inh – CXCR6 (human) receptor inhibition; inhibition, % at 20 µM; O00574; CHO-K1 PathHunter CXCR6 beta-arrestin, luminescence; 360,000 tested, 0.36% active; in the data active = inhibition above about 34%, passing the limit was not always enough;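 also: antagonist mode with CXCL16 agonist at 10 nM final; 0% = 10 nM CXCL16 with DMSO and 100% = unstimulated wells without agonist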
APJ antagonist – APJ receptor antagonism. CHO-K1 APJ beta-arrestin complementation, luminescence. inhibition, % at 20 µM. 330,000 tested, 0.32% active. AID 2521;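 active = inhibition above about 40% at 20 µM, limit read from the data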;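 also: cells challenged with 10 nM apelin-13 agonist together with compound; plate controls were apelin-13 plus DMSO wells for no effect and DMSO wells lacking apelin-13 for full effect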
EBI2 antag conf – confirmation of human EBI2 receptor antagonists; shares compounds with EBI2 antag; EBI2 beta-arrestin luminescence, 7a,25-OHC antagonism; inhibition, % at 5 µM; 2,400 tested, 29% active; AID 651997;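 active = inhibition of at least 50%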
EBI2 agonist – activates EBI2, counter-screen for EBI2 antagonists. activation, % at 5 µM. 2,400 tested, under 10 active. EBI2-expressing cells, agonist mode, luminescence, 60 min; 0% vehicle, 100% 7α,25-dihydroxycholesterol control. shares compounds with EBI2 antag;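 active = activation of at least 50%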
bGal counter – counter-screen for EBI2 antagonists: E. coli beta-galactosidase inhibition; shares compounds with EBI2 antag; AID 652176; inhibition, % at 5 µM; purified beta-galactosidase, luminescent Galacton Star, 15 min; 2,400 tested, 1% active;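 active = replicate-average signal at least 3 plate SD below neutral wells, shown as high inhibition, flagging enzyme-inhibiting false positives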;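 also: 0% = DMSO wells with enzyme and 100% = wells lacking enzyme; higher means stronger loss of beta-gal luminescence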
* = called active by the depositor; . = no result shown.

SMILES | EBI2 antag | CCR6 antagonist | APJ agonist | CXCR6 inh | APJ antagonist | EBI2 antag conf | EBI2 agonist | bGal counter
CCNC(=O)C1CCCN(C(=O)c2ccccc2F)CC1 (stereo not given) | -7 | . | . | 5 | . | . | . | .
CC(=O)Nc1ccc(C(=O)OCC(=O)c2ccc(S(=O)(=O)N3CCCCC3)cc2)cc1 | 7 | 30 | -9 | 21 | -7 | . | . | .
O=c1cccc(-c2ccc3ccccc3c2)o1 | -4 | . | . | . | . | . | . | .
O=C(c1cc(-c2cccc(O)c2)on1)N1CCN(C(c2ccccc2)c2ccccc2)CC1 | 90* | 8 | -1 | -1 | 0 | 73* | 0 | 4
CCOc1ccc(S(=O)(=O)c2c(C(=O)c3ccccc3)cnc3cc4c(cc23)OCCO4)cc1 | 52* | 14 | -1 | 1 | 4 | 25 | -1 | -11
CC1=C(C(=O)N(C)C)CC(CC(=O)NCCc2ccccn2)C(=O)N1CCCN1CCCC1=O (stereo not given) | -12 | . | . | -5 | . | . | . | .
O=C(/C=C/c1ccc(OCCCF)cc1)NCc1ccc(Cl)cc1 | 50* | -8 | -3 | 0 | 0 | 36 | 0 | 3
CCOc1ccc(OCC(=O)N2CCN(S(=O)(=O)c3ccccc3)CC2)cc1 | 59* | . | . | 1 | . | 28 | 0 | -14
O=C(NC1=C(Nc2ccc(Cl)cc2)C(=O)c2ccccc2C1=O)c1ccccc1 | -14 | 6 | 3 | 0 | -55 | . | . | .
O=C(NC(c1ccccc1)c1ccc2ccccc2n1)C1CCN(CCOc2ccc(Cl)cc2Cl)CC1 (stereo not given) | 40 | . | . | 10 | . | . | . | .
COc1ccc(C2CC(c3ccccc3)=NN2C(=O)COC(=O)c2cc(S(=O)(=O)N3CCOCC3)ccc2F)cc1 (stereo not given) | 54* | 4 | -2 | 4 | 2 | 52* | 0 | 7
CCOc1ccc(-c2c(C(=O)N/N=C/c3ccc(O)cc3)nnn2-c2nonc2N)cc1 | 2 | -2 | -4 | 1 | 5 | . | . | .
CCOC(=O)C1CCCN(C2=NC(=O)/C(=C/c3ccc(O)c(OCC)c3)S2)C1 (stereo not given) | 2 | 13 | -2 | 12 | 16 | . | . | .
COc1ccc(N2CCN(C(=O)c3cc(=O)c4cc(Cl)ccc4o3)CC2)cc1 | 96* | 7 | -4 | -12 | 6 | 93* | -1 | -21
O=C(NCc1ccncc1)[C@@H]1CCCN1C(=O)[C@H]1CCCN1 | -15 | . | . | 3 | . | . | . | .
Cc1nc(C)c(-c2csc(Nc3ccc(F)cc3)n2)s1 | 46* | 16 | 3 | 3 | -1 | 52* | 3 | 3
COC(=O)[C@H](NC(=O)c1cc(-c2ccccc2)sc1N)C(C)C | 18 | . | . | . | . | . | . | .
Cc1ccccc1OCCC(=O)N1CCN(S(=O)(=O)c2ccc(Br)cc2)CC1 | 44* | 10 | -1 | 6 | -4 | 32 | -1 | -15
Cc1[nH]c2ccccc2c1C(=O)c1cc(Cc2ccccc2)sc1N | 16 | . | . | . | . | . | . | .
COc1cc(C(=O)NCCc2c[nH]c3ccccc23)ccc1OCc1c(C)noc1C | 61* | 8 | 5 | -5 | -13 | 49 | 0 | -19
CC(C)N1CCC(C)(C(=O)Nc2ccccc2Oc2ccccc2)C1 (stereo not given) | -6 | . | . | -7 | . | . | . | .
C[C@@H]1CN([C@H](C)CO)C(=O)CCCn2nncc2CO[C@H]1CN(C)Cc1ccc(O)cc1 | 2 | . | . | 0 | . | . | . | .
O=C(c1cc2cc(F)ccc2[nH]1)N1CCN(c2cccc(Cl)c2)CC1 | 61* | 5 | -3 | -3 | 20 | 48 | -1 | 0
Nc1ccc(N(CCO)CCO)cc1 | -7 | -10 | 3 | -11 | -16 | . | . | .
COc1ccc(/C=C(\C#N)C(=O)Nc2cc(S(=O)(=O)N3CCOCC3)ccc2N2CCCC2)cc1 | 80* | -7 | -1 | -7 | 11 | 84* | -1 | -19
CCN1CCC(O)(/C=C/c2ccc(C(C)C)cc2)C(C(=O)/C=C/c2ccc(C(C)C)cc2)C1 (stereo not given) | -12 | 27 | . | -12 | . | . | . | .
COc1ccc(Cc2nnc(Nc3ccccc3)s2)cc1Br | 35* | 4 | -1 | -12 | 3 | 19 | 0 | 9
COc1ccc(NC(=O)c2cc(C3CCCCN3C(=O)c3ccccc3)on2)c(C)c1 (stereo not given) | -5 | . | . | 3 | . | . | . | .
